Assay results pooled from the literature.
FLT3 D835Y: Receptor-type tyrosine-protein kinase FLT3 (FLT3, Homo sapiens, UniProt P36888, D835Y)
FLT3 D835H: Receptor-type tyrosine-protein kinase FLT3 (FLT3, Homo sapiens, UniProt P36888, D835H)
FLT3 D835V: Receptor-type tyrosine-protein kinase FLT3 (FLT3, Homo sapiens, UniProt P36888, D835V)
FLT3 N841I: Receptor-type tyrosine-protein kinase FLT3 (FLT3, Homo sapiens, UniProt P36888, N841I)
FLT3 ITD: Receptor-type tyrosine-protein kinase FLT3 (FLT3, Homo sapiens, UniProt P36888, ITD)
FLT3 autoinhibited: Receptor-type tyrosine-protein kinase FLT3, autoinhibited (FLT3, Homo sapiens, UniProt P36888)
FLT3 R834Q: Receptor-type tyrosine-protein kinase FLT3 (FLT3, Homo sapiens, UniProt P36888, R834Q)
FLT3: Receptor-type tyrosine-protein kinase FLT3 (FLT3, Homo sapiens, UniProt P36888)
FLT3 K663Q: Receptor-type tyrosine-protein kinase FLT3 (FLT3, Homo sapiens, UniProt P36888, K663Q)

Structure (SMILES) | target | test | setting | remaining binding
C=CC(=O)N1CCC(C(=O)NCC(=O)N2CCN(c3nc(-c4cnc(N)nc4C(F)F)nc(N4CCOCC4)n3)CC2)CC1 | FLT3 D835Y | binding, competition with immobilised ligand | 1 µM | 99%
O=C(c1ccc(Nc2ncc(Cl)c(-c3ccc(Cl)s3)n2)cc1)N1CCC(N2CCCC2)CC1 | FLT3 D835H | binding, competition with immobilised ligand | 1 µM | 2.3%
c1cnn2ncc(-c3ccnc(N4CCC45COC5)n3)c2c1 | FLT3 D835V | binding | 1 µM | 20%
COc1cnc(Nc2cccc(S(N)(=O)=O)c2)nc1N1CCN(c2ccccc2)CC1 | FLT3 N841I | binding, competition with immobilised ligand | 1 µM | 21%
COc1ncc2cc3ccccc3nc2c1C#N | FLT3 ITD | cell-free assay, competition with immobilised ligand | 5 µM | 94%
CN1CCN(c2ccc(Nc3nccc(-c4ccccc4)n3)cc2C(F)(F)F)CC1 | FLT3 D835H | binding | 10 µM | 0.2%
C[C@@H](c1ccc(-n2cnc3c(N)ncnc32)cc1)N1CCc2nn(C)c(Cc3ccccc3)c2C1=O | FLT3 N841I | binding, competition with immobilised ligand | 0.1 µM | 97%
NS(=O)(=O)c1cc(NC(=O)C2(c3ccccc3Cl)CC2)ccc1Oc1cccc(Cl)c1 | FLT3 D835Y | cell-free assay, competition with immobilised ligand | 1 µM | 100%
CN1CCN(c2ccc(Nc3nccc(-c4cccc([N+](=O)[O-])c4)n3)cc2C(F)(F)F)CC1 | FLT3 D835Y | binding | 10 µM | 0%
COc1ccnn2ncc(-c3ccnc(N(C)C)n3)c12 | FLT3 autoinhibited | binding | 1 µM | 78%
O=C(c1ccc(Nc2ncc(Cl)c(-c3cc4ccccc4s3)n2)cc1)N1CCC(N2CCCC2)CC1 | FLT3 D835Y | binding, competition with immobilised ligand | 1 µM | 3.7%
O=C(Nc1c[nH]nc1C(=O)NC1CCNCC1)c1cc(F)cc(F)c1 | FLT3 R834Q | binding, competition with immobilised ligand | 1 µM | 94%
C[C@H](c1cccc(C#N)c1)n1cc(Cl)cc(C(N)=O)c1=N | FLT3 R834Q | cell-free assay, competition with immobilised ligand | 1 µM | 100%
O=C(NCCCN1CCOCC1)c1ccc(Nc2ncc(Cl)c(-c3ccc(Cl)s3)n2)cc1 | FLT3 ITD | binding, competition with immobilised ligand | 1 µM | 0.75%
C[C@H](c1ccc(F)cc1)N(Cc1cccc(C(=O)O)c1)C(=O)c1cnc2ccccc2c1 | FLT3 D835V | cell-free assay, competition with immobilised ligand | 1 µM | 98%
O=C(c1ccc(Nc2nccc(-c3cc4ccccc4s3)n2)cc1)N1CCC(N2CCCC2)CC1 | FLT3 D835H | binding, competition with immobilised ligand | 1 µM | 29%
FC(F)(F)c1ccc2c(c1)nc(-c1cccnc1)n2C1CC1 | FLT3 | cell-free assay, competition with immobilised ligand | 1 µM | 93%
N[C@H]1CCN(c2nccc(-c3cnn4ncccc34)n2)C1 | FLT3 N841I | binding | 1 µM | 84%

Structure (SMILES) | target | test | setting | remaining binding
COc1cc(-c2cn(C3CCc4ccccc4N(CC(F)(F)F)C3=O)nn2)ccc1-n1ccc(C)n1 (stereo not drawn) | FLT3 | cell-free assay, competition with immobilised ligand | 1 µM | 85%
C[C@@H]1CCN(c2nccc(-c3cnn4ncccc34)n2)C1 | FLT3 R834Q | binding | 1 µM | 71%
Nc1ncc2c(n1)-c1c([nH]c3ccc(C#CC4CC4)cc13)CCCC2 | FLT3 | binding, competition with immobilised ligand | 1 µM | 96%
Cc1cnc(Nc2ccc(C(=O)N3CCC(N4CCCC4)CC3)cc2)nc1-c1cc2ccccc2s1 | FLT3 autoinhibited | binding, competition with immobilised ligand | 1 µM | 9.5%
CN(C)c1nccc(-c2cnn3ncccc23)n1 | FLT3 autoinhibited | binding | 1 µM | 100%
O=C(NCC1CCOCC1)c1n[nH]cc1NC(=O)c1c(F)cccc1F | FLT3 D835H | binding, competition with immobilised ligand | 1 µM | 98%
C[C@@H]1CN(c2ccc3ncc(-c4ccc5[nH]nc(C6CC6)c5c4)n3n2)C[C@H](C)O1 | FLT3 | binding, competition with immobilised ligand | 50 nM | 31%
O=C(NCCCN1CCOCC1)c1ccc(Nc2nccc(-c3cc4ccccc4s3)n2)cc1 | FLT3 R834Q | binding, competition with immobilised ligand | 1 µM | 43%
CS(=O)(=O)N1CCCC(NC(=O)[C@H](CCC2CCCCC2)NC(=O)c2ccc(CNC(=O)c3cnc4ccccn34)cc2)C1 (stereo partly drawn) | FLT3 autoinhibited | cell-free assay, competition with immobilised ligand | 0.1 µM | 93%
CC1CCCN1c1nccc(-c2cnn3ncccc23)n1 (stereo not drawn) | FLT3 N841I | binding | 1 µM | 75%
O=C(NCc1ncc(C(F)(F)F)cc1Cl)c1ccc2c(c1)C1(CCS(=O)(=O)CC1)[C@H](C1CC1)N2S(=O)(=O)c1ccc(F)cc1 | FLT3 R834Q | cell-free assay, competition with immobilised ligand | 1 µM | 90%
c1cncc(-c2cccc(Nc3nccc(NC4CCCCC4)n3)c2)c1 | FLT3 K663Q | binding, competition with immobilised ligand | 10 µM | 1.1%
CNC(=O)[C@@H]1CC[C@@H](n2c(-c3ccc4cnccc4c3)nc3ccc(C(=O)NCc4cccc(C(N)=O)c4)cc32)C1 | FLT3 K663Q | binding, competition with immobilised ligand | 1 µM | 99%
CN(C)c1ncc(F)c(-c2cnn3ncccc23)n1 | FLT3 N841I | binding | 1 µM | 75%
Cc1noc([C@H]2C[C@@H](c3ccc(C(F)(F)F)cc3)CN(C(=O)N3CCS(=O)(=O)C3)C2)n1 | FLT3 autoinhibited | cell-free assay, competition with immobilised ligand | 1 µM | 100%
CN(CCCC(F)(F)F)c1nccc(-c2cnn3ncccc23)n1 | FLT3 K663Q | binding | 1 µM | 88%
CCN1CCN(Cc2ccc(C(=O)Nc3ccc(C)c(Oc4ccc5c(c4)CC(=O)N5)c3)cc2C(F)(F)F)CC1 | FLT3 N841I | binding, competition with immobilised ligand | 1 µM | 81%
COc1cnc(Nc2cccc(S(N)(=O)=O)c2)nc1N1CCN(c2ccccc2)C(=O)C1 | FLT3 autoinhibited | binding, competition with immobilised ligand | 1 µM | 100%
